HKDC1 act: HKDC1 hexokinase activators, primary screen, biochemical, fluorescence, uHTS; Q2TB90; recombinant HKDC1, G6PDH/diaphorase resazurin fluorescence; stronger effect = lower value; activity change, negative = activation, % at 20 µM; hit rate 0.056% among 340,000;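 active = activation of 40% or more at 20 µM, a change of -40% or lower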
Target sequence (Q2TB90 whole entry, looked up): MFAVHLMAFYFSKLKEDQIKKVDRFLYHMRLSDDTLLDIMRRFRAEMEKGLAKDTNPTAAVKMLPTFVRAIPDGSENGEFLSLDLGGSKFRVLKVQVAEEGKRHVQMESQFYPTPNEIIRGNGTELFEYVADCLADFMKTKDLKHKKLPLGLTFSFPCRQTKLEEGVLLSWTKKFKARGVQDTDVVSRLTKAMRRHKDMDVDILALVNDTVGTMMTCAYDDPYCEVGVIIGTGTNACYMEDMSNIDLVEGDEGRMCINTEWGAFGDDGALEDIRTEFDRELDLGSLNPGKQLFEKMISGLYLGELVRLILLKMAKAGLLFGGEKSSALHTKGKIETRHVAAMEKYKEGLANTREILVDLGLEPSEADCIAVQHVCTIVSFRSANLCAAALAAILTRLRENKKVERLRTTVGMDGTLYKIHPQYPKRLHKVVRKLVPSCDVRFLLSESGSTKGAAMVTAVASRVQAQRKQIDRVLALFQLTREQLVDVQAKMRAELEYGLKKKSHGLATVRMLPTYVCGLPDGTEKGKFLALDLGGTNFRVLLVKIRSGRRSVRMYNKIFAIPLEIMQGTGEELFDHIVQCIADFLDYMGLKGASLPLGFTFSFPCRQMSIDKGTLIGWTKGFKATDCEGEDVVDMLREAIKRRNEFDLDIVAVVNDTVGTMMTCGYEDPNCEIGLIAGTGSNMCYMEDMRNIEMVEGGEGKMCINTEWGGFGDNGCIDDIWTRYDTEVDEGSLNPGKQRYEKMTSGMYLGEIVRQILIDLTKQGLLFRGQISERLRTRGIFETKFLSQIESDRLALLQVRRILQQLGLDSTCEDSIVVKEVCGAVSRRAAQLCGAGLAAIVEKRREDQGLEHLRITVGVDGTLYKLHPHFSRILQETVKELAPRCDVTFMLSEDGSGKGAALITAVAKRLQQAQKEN
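Material – in-house human HKDC1 enzyme, G6PDH and diaphorase coupling enzymes · Input – HKDC1 at 5 µg/mL final · Buffer or medium – pH 8.0 Tris with MgCl2 · Dosing – single compound dose of 20 µM, 1% DMSO final · Incubation – 90 min, room temperature · Technique – resorufin fluorescence from 100 µM resazurin, NADP 1 mM, Ex 525/Em 613 nm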
The depositor's hits bear a star. Not all results are given here.

SMILES	HKDC1 act
CC1CCc2c(c3ccccc3n2C(=O)CCl)C1 (stereo not drawn)	45.6
CCCc1nc2oc3c(OC)ncnc3c2c2c1COC(C)(C)C2	36.5
COC1(NS(=O)(=O)c2ccc(Br)cc2)C(C)=CC(=O)C=C1C	49.6
Cc1ccc(/C=C/c2nc3sc(C(=O)O)c(C)c3c(=O)[nH]2)cc1[N+](=O)[O-]	47.2
COc1ccc(/C=C/C(=O)NC(=S)NNC(=O)c2cnccn2)cc1	-40.3*
O=C(NCc1ccccn1)c1cc(S(=O)(=O)N2CCN(c3ccccc3)CC2)ccc1Cl	73.3
O=C1C=C(N(CCO)Cc2ccccc2)c2ccccc2C1=O	35.0
CCN1/C(=C/C=C/c2oc3ccc4ccccc4c3[n+]2CC)Oc2ccc3ccccc3c21	50.8
Cc1[nH]c2ccccc2c1C1=CC(=O)C=CC1=O	58.2
COc1ccc(C2=CC3=C(Br)C(=O)C(C)(OC(=O)c4ccco4)C(=O)C3=CO2)cc1 (stereo not drawn)	41.6
CCOC(=O)c1sc(NC(=O)CSc2nnc(Cc3ccccc3)o2)c(C#N)c1C	-40.4*
CCC(c1ccccc1)C(CC)c1cc(O)c(O)c(O)c1 (stereo not drawn)	42.4
O=C(CSc1n[nH]c(-c2ccccc2)n1)Nc1ncc(Br)cc1Br	47.7
CC(C)(C=O)C1=CC(=O)c2ccccc2C1=O	50.7
CCCCC[C@H](O)/C=C/[C@@H]1[C@@H](C/C=C\CCCC(=O)OC)[C@@H](O)C[C@H]1O	77.4
COc1ccccc1N(C)S(=O)(=O)c1ccc(Cl)c(C(=O)NCC2(N(C)C)CCCCC2)c1	41.5
O=C1C=CC(=O)c2c(O)c(CO)c(CO)c(O)c21	48.5
COc1ccc(OC)c(NC(=O)CSc2ccc(-c3ccco3)nn2)c1	43.4
CCOC(=O)c1c(NC(=O)CSc2nnnn2-c2ccc(OC)cc2)sc(C)c1C	-48.5*
CC(=NNC(=S)N1CCCCC1)c1cccc(C)n1	-40.4*
Cc1ccc(-c2nc(NC(=O)CSc3cc(C)c4ccccc4n3)ns2)cc1	56.8
CNc1sc(C(=O)c2ccc(F)cc2)c(N)c1-c1nc2ccccc2s1	-44.7*
Cc1cc(C(=O)COC(=O)c2cc(O)c3ccccc3c2O)c(C)n1CC1CCCO1 (stereo not drawn)	46.6
CCOC(=O)c1ccc(NC(=O)CSc2ccc(-c3ccccn3)nn2)cc1	37.2
Cc1onc(-c2ccccc2)c1C(=O)NC(=S)NNC(=O)c1ccccc1O	-44.5*
SMILES	HKDC1 act
O=C(Cc1ccc(Cl)cc1Cl)Nc1cccc(S(=O)(=O)Nc2ccccc2F)c1	-40.7*
CCOc1ccc2c(c1)C(NC(C)=O)C(=O)N2CCN1CCOCC1 (stereo not drawn)	82.3
COc1ccc2c(c1)c(=O)oc1c(C)c(OCc3cc(C(=O)O)oc3C)ccc12	78.7
CC1=NNC(=O)/C1=C\c1cn(-c2ccccc2)nc1-c1ccc(Cl)cc1	37.2
C=CCN1C=C2C(=O)C(C)(OC(=O)CCC(=O)OC)C(=O)C(Br)=C2C=C1c1ccc(OC)cc1 (stereo not drawn)	35.6
COc1ccc(S(=O)(=O)Nc2cc(SCC(=O)O)c(O)c3ccccc23)cc1	57.1
Cc1cc(SCC(=O)c2cccc([N+](=O)[O-])c2)nc(=O)[nH]1	-54.1*
COC(=O)CCC(=O)OC1(C)C(=O)C2=CN(CC3CC3)C(c3ccc(OC)cc3)=CC2=C(Br)C1=O (stereo not drawn)	37.5
c1coc(-c2nc(-c3ccco3)c(-c3ccco3)nc2-c2ccco2)c1	68.3
COCC(=O)OC1CCn2c1nc1c2C(=O)C(C)=C(NC(C)=O)C1=O (stereo not drawn)	68.5
O=S(=O)(O)c1cc(O)c2ccc(Nc3ccccc3)cc2c1	49.9
O=C(CNC(=O)c1cccs1)N/N=C/c1ccc(O)cc1O	-46.4*
Cn1c(SSc2ccc(-c3cccnc3)n2C)ccc1-c1cccnc1	-341.5*
COc1cc(/C=C2\SC(=S)N(c3cccnc3)C2=O)ccc1O	38.2
Cc1cc(C)c2c(=N)c3ccccc3n(CCCCCCCCn3c4ccccc4c(=N)c4c(C)cc(C)nc43)c2n1	74.2
O=Cc1[nH]c2ccccc2c1N(C(=O)CCl)c1ccccc1	35.3
CC1(C)C(=O)Nc2ccccc2N1C(=O)COC(=O)c1cc(Cl)cc(Cl)c1	-41.3*
N=C1N(/N=C/c2ccccc2)C(=Nc2ccccc2)C(=S)N1c1ccccc1	-49.5*
COc1cc(NC(=O)c2cnc(N)s2)cc(C(=O)Nc2cccc(C(F)(F)F)c2)c1	59.2
Cc1ccc(N=Nc2ccc(O)c3ncccc23)cc1C	-43.2*

Assay outcomes (PubChem BioAssay)
